In ChEMBL document CHEMBL5696442, “Discovery of type II inhibitors of TGFβ-activated kinase 1 (TAK1) and mitogen-activated protein kinase kinase kinase kinase 2 (MAP4K2)” (J Med Chem, 2015):
The source made the active and inactive calls. The rule behind the calls is not given here.

Tests used:
[1] = Inhibition of p70S6K ATP Loop labeling site harbouring GGYGKVFQVR in human A-375 cells at 0.05 uM by KiNativ Profiling analysis relative to control; conditions: condition cancer
[2] = target: Calcium/calmodulin-dependent protein kinase type 1 (Homo sapiens) (UniProt Q14012); assay: Inhibition of CAMK1 alpha Lys1 labeling site in human A-375 cells at 0.5 uM by KiNativ Profiling analysis relative to control; type: cell-based
Summary of the method: (§1)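 Intact A375 melanoma cells were treated with compound at 5 or 0.5 μM, then lysed. Lysate kinases were labeled with a lysine-reactive ATP or ADP-biotin probe (KiNativ). Inhibition is read as protection of each kinase labeling site from probe labeling.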

[3] = system: GEN2.2; assay: Inhibition of CL097 induced p38 phosphorylation level in human GEN2.2 cells at 1 uM preincubated with compound for 1 hr followed by CL097 stimulation and measured after 30 mins by Western blot analysis; type: functional, cell-based
Summary of the method: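 Gen2.2 cells were pretreated with compound at 1 μM for 1 h, then stimulated with CL097 for 30 min. Lysates were analysed by Western blot for phosphorylation of p105, p38 and JNK1/2.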

[4] = target: Tyrosine-protein kinase ABL2 (Homo sapiens, UniProt P42684); assay: Inhibition of ARG Lys1 labeling site in human A-375 cells at 0.5 uM by KiNativ Profiling analysis relative to control; type: cell-based; summary of the method: as §1
Sequence of Tyrosine-protein kinase ABL2 (P42684 whole entry): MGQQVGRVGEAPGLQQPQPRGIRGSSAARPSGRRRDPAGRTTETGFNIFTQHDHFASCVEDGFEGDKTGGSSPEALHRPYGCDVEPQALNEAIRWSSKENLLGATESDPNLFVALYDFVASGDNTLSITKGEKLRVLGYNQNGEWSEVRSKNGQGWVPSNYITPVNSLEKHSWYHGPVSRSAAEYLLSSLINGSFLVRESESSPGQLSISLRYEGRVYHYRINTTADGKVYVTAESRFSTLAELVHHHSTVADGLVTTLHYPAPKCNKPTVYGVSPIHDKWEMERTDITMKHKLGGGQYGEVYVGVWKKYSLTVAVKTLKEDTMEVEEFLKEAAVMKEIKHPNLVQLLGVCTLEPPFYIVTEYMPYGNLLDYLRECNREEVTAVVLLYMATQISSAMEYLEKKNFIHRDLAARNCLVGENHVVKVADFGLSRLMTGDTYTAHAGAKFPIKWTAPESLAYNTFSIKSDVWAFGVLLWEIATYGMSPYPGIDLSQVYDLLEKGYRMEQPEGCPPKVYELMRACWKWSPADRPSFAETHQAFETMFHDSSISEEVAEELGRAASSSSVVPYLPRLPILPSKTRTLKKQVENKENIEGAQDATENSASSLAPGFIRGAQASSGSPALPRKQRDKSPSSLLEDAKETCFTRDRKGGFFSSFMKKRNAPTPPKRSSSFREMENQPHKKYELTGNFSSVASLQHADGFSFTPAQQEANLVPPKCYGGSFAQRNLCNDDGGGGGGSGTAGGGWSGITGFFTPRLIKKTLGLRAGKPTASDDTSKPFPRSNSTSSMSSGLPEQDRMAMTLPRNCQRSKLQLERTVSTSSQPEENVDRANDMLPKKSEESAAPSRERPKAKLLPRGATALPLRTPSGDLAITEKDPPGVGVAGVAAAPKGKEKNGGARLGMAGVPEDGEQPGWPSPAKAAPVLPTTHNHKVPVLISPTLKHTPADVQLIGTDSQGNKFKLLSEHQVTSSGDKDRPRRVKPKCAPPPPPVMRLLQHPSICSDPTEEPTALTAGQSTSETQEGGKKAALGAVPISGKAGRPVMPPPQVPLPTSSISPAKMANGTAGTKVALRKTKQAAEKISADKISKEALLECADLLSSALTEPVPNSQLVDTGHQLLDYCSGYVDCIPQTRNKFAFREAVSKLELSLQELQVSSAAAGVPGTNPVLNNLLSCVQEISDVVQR

[5] = target: Serine/threonine-protein kinase Nek7 (Homo sapiens) (UniProt Q8TDX7); assay: Inhibition of NEK7 Lys2 labeling site in human A-375 cells at 5 uM by KiNativ Profiling analysis relative to control; type: cell-based
[6] = target: Tyrosine-protein kinase Fer (Homo sapiens, UniProt P16591); assay: Inhibition of FER ACT labeling site in human A-375 cells at 5 uM by KiNativ Profiling analysis relative to control; type: cell-based
Sequence of Tyrosine-protein kinase Fer (P16591 whole entry, looked up): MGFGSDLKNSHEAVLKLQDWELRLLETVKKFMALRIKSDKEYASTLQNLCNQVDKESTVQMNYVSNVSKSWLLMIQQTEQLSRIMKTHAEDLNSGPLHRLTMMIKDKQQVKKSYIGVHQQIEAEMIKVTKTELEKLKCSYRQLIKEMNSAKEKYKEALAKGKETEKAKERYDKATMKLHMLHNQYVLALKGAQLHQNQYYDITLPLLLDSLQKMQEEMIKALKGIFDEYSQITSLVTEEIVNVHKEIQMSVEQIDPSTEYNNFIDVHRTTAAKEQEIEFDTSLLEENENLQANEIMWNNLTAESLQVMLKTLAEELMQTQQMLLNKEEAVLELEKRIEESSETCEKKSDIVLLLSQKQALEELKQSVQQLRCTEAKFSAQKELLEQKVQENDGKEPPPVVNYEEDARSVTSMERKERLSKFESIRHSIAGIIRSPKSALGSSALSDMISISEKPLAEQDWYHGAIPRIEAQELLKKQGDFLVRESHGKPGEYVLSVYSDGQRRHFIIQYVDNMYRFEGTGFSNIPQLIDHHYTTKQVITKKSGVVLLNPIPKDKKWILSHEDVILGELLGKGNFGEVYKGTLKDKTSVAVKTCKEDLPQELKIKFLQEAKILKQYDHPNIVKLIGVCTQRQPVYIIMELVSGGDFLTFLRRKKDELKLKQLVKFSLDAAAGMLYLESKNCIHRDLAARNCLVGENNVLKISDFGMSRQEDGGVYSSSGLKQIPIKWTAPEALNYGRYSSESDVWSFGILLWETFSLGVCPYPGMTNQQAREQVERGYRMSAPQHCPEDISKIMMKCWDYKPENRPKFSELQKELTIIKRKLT

[7] = target: Serine/threonine-protein kinase PLK1 (Homo sapiens) (UniProt P53350); assay: Inhibition of PLK1 Lys1 labeling site in human A-375 cells at 5 uM by KiNativ Profiling analysis relative to control; type: cell-based
[8] = target: Serine/threonine-protein kinase WNK2 (Homo sapiens) (UniProt Q9Y3S1); assay: Inhibition of Wnk2 ACT labeling site in human A-375 cells at 0.5 uM by KiNativ Profiling analysis relative to control; type: cell-based
Sequence of Serine/threonine-protein kinase WNK2 (Homo sapiens) (Q9Y3S1 whole entry): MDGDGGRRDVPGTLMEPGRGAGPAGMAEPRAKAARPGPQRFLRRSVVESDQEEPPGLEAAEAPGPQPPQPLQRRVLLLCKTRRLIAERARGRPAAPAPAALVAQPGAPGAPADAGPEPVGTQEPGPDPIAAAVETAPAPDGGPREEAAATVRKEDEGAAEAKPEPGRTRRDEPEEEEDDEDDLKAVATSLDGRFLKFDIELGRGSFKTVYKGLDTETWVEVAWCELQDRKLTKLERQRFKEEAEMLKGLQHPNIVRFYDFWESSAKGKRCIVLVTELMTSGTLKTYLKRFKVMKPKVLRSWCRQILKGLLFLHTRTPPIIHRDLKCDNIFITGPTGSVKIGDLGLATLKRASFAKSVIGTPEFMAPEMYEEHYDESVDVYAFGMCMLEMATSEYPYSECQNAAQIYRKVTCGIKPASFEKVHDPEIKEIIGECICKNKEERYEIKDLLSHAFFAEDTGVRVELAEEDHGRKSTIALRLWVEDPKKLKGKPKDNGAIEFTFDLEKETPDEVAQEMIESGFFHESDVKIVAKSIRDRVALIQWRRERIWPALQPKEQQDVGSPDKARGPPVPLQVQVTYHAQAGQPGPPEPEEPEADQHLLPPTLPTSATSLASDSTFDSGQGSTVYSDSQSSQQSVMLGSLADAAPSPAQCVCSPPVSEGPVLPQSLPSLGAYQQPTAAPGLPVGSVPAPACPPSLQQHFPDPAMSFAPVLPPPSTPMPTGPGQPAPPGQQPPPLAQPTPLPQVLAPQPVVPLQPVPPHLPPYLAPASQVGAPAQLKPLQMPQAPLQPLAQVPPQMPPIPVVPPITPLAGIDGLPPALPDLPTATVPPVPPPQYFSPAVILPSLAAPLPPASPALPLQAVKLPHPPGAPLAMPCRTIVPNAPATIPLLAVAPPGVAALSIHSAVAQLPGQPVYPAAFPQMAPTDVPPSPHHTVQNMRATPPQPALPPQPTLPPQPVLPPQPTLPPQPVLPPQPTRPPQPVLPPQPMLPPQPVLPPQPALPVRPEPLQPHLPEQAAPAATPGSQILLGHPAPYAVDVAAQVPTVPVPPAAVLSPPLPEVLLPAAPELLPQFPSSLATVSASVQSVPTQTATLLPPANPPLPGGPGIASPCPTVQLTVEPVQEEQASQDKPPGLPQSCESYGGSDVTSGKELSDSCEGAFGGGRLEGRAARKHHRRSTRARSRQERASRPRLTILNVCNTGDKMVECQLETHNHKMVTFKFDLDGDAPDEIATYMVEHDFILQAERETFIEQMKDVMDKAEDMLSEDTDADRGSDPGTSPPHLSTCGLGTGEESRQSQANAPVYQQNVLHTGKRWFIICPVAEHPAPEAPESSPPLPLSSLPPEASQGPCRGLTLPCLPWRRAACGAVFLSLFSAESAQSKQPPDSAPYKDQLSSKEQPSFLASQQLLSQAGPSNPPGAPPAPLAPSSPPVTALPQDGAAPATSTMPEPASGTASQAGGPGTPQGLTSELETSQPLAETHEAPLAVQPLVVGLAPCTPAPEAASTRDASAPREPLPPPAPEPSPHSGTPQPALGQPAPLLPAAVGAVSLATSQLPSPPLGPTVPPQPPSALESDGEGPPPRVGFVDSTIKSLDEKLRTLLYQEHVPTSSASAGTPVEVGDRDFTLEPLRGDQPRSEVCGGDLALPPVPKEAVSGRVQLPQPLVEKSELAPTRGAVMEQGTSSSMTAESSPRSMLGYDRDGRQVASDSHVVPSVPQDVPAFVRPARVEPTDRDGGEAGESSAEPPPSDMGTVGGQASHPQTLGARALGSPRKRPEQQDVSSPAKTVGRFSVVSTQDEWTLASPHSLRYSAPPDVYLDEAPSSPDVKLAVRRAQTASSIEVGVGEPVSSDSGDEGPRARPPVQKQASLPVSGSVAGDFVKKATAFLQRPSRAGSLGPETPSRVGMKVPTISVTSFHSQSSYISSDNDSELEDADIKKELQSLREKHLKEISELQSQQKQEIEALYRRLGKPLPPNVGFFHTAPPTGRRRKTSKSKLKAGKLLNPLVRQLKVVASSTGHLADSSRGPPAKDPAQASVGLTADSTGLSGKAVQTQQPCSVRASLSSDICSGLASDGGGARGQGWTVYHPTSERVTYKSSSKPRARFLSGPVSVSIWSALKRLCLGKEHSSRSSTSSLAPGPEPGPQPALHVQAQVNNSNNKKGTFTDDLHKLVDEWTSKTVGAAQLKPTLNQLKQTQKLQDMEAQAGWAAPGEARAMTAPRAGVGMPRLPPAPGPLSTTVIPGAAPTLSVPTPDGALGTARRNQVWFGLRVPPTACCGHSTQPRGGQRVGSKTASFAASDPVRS

[9] = target: Mitogen-activated protein kinase kinase kinase kinase 4 (Homo sapiens, UniProt O95819); assay: Inhibition of ZC1/HGK Lys2 labeling site in human A-375 cells at 0.05 uM by KiNativ Profiling analysis relative to control; type: cell-based
[10] = target: Protein kinase C alpha type (Homo sapiens) (UniProt P17252); assay: Inhibition of PKCa Lys2 labeling site in human A-375 cells at 5 uM by KiNativ Profiling analysis relative to control; type: cell-based
[11] = target: T1, Scaffold protein ILK (Homo sapiens) (UniProt Q13418); assay: Inhibition of ILK Lys1 labeling site in human A-375 cells at 5 uM by KiNativ Profiling analysis relative to control; type: cell-based
T1 sequence (whole entry): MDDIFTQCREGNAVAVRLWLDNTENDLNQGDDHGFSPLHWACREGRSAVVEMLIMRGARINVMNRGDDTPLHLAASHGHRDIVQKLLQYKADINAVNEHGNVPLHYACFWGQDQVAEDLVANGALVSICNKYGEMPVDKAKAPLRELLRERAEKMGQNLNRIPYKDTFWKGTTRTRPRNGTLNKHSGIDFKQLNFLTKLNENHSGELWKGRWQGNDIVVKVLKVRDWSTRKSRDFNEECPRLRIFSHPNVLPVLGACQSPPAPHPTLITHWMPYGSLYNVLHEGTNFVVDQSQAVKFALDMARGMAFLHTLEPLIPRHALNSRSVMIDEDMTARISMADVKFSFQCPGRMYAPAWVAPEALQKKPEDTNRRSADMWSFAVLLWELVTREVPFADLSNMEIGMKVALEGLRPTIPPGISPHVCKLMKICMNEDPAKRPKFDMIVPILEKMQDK

[12] = target: T2, Serine/threonine-protein kinase Chk1 (Homo sapiens) (UniProt O14757); assay: Inhibition of CHK1 Lys2 labeling site harbouring DIKPENLLLDER in human A-375 cells at 0.5 uM by KiNativ Profiling analysis relative to control; type: cell-based
T2 sequence (whole entry): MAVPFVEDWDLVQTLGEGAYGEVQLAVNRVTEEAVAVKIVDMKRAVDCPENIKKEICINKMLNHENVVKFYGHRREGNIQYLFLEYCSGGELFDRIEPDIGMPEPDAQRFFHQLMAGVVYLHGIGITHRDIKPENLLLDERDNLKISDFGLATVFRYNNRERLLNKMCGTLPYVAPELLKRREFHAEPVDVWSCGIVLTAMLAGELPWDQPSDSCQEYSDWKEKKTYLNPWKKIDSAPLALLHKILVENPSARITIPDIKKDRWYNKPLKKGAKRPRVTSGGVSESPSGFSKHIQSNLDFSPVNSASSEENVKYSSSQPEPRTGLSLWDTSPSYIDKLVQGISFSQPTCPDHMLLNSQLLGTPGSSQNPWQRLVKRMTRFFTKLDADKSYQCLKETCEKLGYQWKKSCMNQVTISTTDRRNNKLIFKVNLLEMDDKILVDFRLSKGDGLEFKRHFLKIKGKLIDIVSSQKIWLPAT
Summary of the method: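 Live A375 melanoma cells were treated with compound at 5 or 0.5 μM. The cells were then lysed, and the lysates were labeled with a lysine-reactive ATP or ADP-biotin acyl probe (KiNativ). Inhibition is the compound's protection of each kinase labeling-site peptide from probe labeling, relative to untreated control.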

[13] = target: T3, Mitogen-activated protein kinase kinase kinase 2 (Homo sapiens) (UniProt Q9Y2U5); assay: Inhibition of MAP3K2 Lys1 labeling site harbouring VYLCYDVDTGRELAVKQVQFDPDSPETSKEVNALECEIQLLK in human A-375 cells at 0.5 uM by KiNativ Profiling analysis relative to control; type: cell-based
T3 sequence (whole entry): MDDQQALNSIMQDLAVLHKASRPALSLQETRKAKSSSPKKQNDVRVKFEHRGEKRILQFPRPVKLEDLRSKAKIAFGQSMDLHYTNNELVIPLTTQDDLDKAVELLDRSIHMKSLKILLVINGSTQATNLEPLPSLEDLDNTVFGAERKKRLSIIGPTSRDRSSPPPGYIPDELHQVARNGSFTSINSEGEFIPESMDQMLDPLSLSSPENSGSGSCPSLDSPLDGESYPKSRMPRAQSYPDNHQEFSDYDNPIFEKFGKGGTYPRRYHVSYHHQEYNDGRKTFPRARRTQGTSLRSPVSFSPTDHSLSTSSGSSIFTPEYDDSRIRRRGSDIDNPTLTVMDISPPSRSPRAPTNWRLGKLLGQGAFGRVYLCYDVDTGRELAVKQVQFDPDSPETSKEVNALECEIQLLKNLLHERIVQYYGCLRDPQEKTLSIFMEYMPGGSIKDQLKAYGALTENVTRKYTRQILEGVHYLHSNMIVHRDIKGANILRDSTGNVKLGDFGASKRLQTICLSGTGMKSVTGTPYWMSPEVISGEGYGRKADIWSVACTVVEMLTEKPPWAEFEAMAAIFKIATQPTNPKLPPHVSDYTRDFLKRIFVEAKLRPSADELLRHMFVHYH

| SMILES | inhibition at 0.05 µM [1] [%] | inhibition [2] [%] | inhibition [3] | inhibition [4] [%] | inhibition [5] [%] | inhibition [6] [%] | inhibition [7] [%] | inhibition [8] [%] | inhibition [9] [%] | inhibition [10] [%] | inhibition [11] [%] | inhibition [12] [%] | inhibition [13] [%] |
| --- | --- | --- | --- | --- | --- | --- | --- | --- | --- | --- | --- | --- | --- |
| CCN1CCN(Cc2ccc(NC(=O)c3ccc(C)c(Oc4ccnc5[nH]ccc45)c3)cc2C(F)(F)F)CC1 | 18.9 | 69.7 | Active | 85.5 | 6.4 | 96.8 | -7.3 | 3.9 | 32.6 | 51 | -9.9 | 45.2 | 17.4 |
| CNc1cc(Oc2cc(C(=O)Nc3cc(-n4cnc(C)c4)cc(C(F)(F)F)c3)ccc2C)ncn1 | – | – | inactive | – | – | – | – | – | – | – | – | – | – |
| CCN1CCN(Cc2ccc(NC(=O)c3ccc(C)c(/C=C/c4cnc5[nH]ccc5c4OC)c3)cc2C(F)(F)F)CC1 | -14.4 | 37 | – | > 90 | 3.1 | 74 | 5.7 | 6.9 | 19.5 | 50.2 | -8.7 | 19.4 | -0.7 |
